Source: ChEMBL document CHEMBL2034980, “N⁴-Phenyl-substituted 2-acetylpyridine thiosemicarbazones: cytotoxicity against human tumor cells, structure-activity relationship studies and investigation on the mechanism of action” (Bioorg Med Chem, 2012)
Calls of active or inactive are those of the source. The rule behind the calls is not given here.

Columns and labels:
MCF7 [1] = experiment: Induction of apoptosis in human MCF7 cells assessed as irregularities in cellular shape at 1 uM after 48 hrs by DAPI staining; format: functional, cell-based
U-87MG ATCC [2] = experiment: Induction of apoptosis in human U87 cells assessed as irregularities in cellular shape at 1 uM after 48 hrs by DAPI staining; format: functional, cell-based
U-87MG ATCC [3] = experiment: Induction of apoptosis in human U87 cells assessed as appearance of autophagolysosomes at 1 uM after 48 hrs by acridine orange/ethidium bromide staining-based microscopy; format: functional, cell-based
Procedure, shortened: (§1)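 After 48 h at 1 μM, cells were incubated for 15 min in serum-free medium containing 1 μg mL⁻¹ acridine orange and 1 μg mL⁻¹ ethidium bromide. The medium was removed and cells imaged by inverted fluorescence microscopy (530–650 nm). Green/orange nuclear patterns and acidic cytoplasmic vacuoles were scored.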

U-87MG ATCC [4] = experiment: Induction of apoptosis in human U87 cells assessed as chromatin condensation at 1 uM after 48 hrs by acridine orange/ethidium bromide staining-based microscopy; format: functional, cell-based; procedure, shortened: as §1
[5] = Haemolytic activity in human RBC after 1 hr by photometry; format: ADME, cell-based; conditions: Erythrocyte
Procedure, shortened: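 Human EDTA blood was spun at 700xg for 10 min and the erythrocytes washed three times in cold PBS pH 7.4, then resuspended in it. Cells were incubated with varying compound concentrations for 1 h at 37 °C with shaking. After centrifugation, released haemoglobin was read at 540 nm to give the IC50. Mean ± SD, n = 4.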

T98G [6] = experiment: Cytotoxicity against human T98G cells expressing mutant p53 after 48 hrs by MTT assay; format: functional, cell-based; conditions: for IC50: read-out: IC50
Procedure, shortened: (§2)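 MTT assay. Cells were grown in DMEM with 10% FBS and penicillin/streptomycin at 37 °C under 5% CO2, seeded at 1–2×10^3 cells/well and treated 12 h later with 1×10^-12 to 1×10^-5 M ([…] from DMSO stock, final DMSO <0.5%) for 48 h. MTT was added at 0.5 mg mL⁻¹, formazan dissolved in DMSO and read at 570 nm. IC50 is the concentration giving 50% cytotoxicity. Quadruplicates, ≥3 independent experiments.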

MCF7 [7] = experiment: Induction of apoptosis in human MCF7 cells assessed as DNA fragmentation at 1 uM after 48 hrs by DAPI staining; format: functional, cell-based
Procedure, shortened: (§3)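 Cells were treated at 1 μM for 48 h, washed in PBS and fixed in 70% methanol for 30 min at room temperature. They were stained with 0.4 μg mL⁻¹ DAPI for 1 h in the dark, and nuclear condensation and fragmentation were scored by fluorescence microscopy (385–410 nm).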

U-87MG ATCC [8] = experiment: Induction of apoptosis in human U87 cells assessed as DNA fragmentation at 1 uM after 48 hrs by DAPI staining; format: functional, cell-based; procedure, shortened: as §3
MCF7 [9] = experiment: Induction of apoptosis in human MCF7 cells assessed as chromatin condensation at 1 uM after 48 hrs by DAPI staining; format: functional, cell-based; procedure, shortened: as §3
MCF7 [10] = experiment: Induction of apoptosis in human MCF7 cells assessed as cell shrinkage at 1 uM after 48 hrs by DAPI staining; format: functional, cell-based
U-87MG ATCC [11] = experiment: Induction of apoptosis in human U87 cells assessed as cell shrinkage at 1 uM after 48 hrs by DAPI staining; format: functional, cell-based
MCF7 [12] = experiment: Induction of apoptosis in human MCF7 cells assessed as appearance of autophagolysosomes at 1 uM after 48 hrs by acridine orange/ethidium bromide staining-based microscopy; format: functional, cell-based; procedure, shortened: as §1
MCF7 [13] = experiment: Cytotoxicity against human MCF7 cells after 48 hrs by MTT assay; format: functional, cell-based; conditions: for IC50: MCF7, 48 h, read-out: IC50; procedure, shortened: as §2
U-87MG ATCC [14] = experiment: (§4) Cytotoxicity against human U87 cells expressing wild-type p53 after 48 hrs by MTT assay; format: functional, cell-based; procedure, shortened: as §2
[15] = as §4; format: functional, cell-based, U-87MG ATCC; conditions: U-87 MG, read-out: IC50; procedure, shortened: as §2
MCF7 [16] = experiment: Induction of apoptosis in human MCF7 cells assessed as membrane blebbing at 1 uM after 48 hrs by DAPI staining; format: functional, cell-based
T98G [17] = experiment: Induction of apoptosis in human T98G cells assessed as appearance of autophagolysosomes at 1 uM after 48 hrs by acridine orange/ethidium bromide staining-based microscopy; format: functional, cell-based; procedure, shortened: as §1
T98G [18] = experiment: Induction of apoptosis in human T98G cells assessed as cell shrinkage at 1 uM after 48 hrs by DAPI staining; format: functional, cell-based
T98G [19] = experiment: Induction of apoptosis in human T98G cells assessed as membrane blebbing at 1 uM after 48 hrs […]; format: functional, cell-based
MCF7 [20] = experiment: Induction of apoptosis in human MCF7 cells assessed as chromatin condensation at 1 uM after 48 hrs by acridine orange/ethidium bromide staining-based microscopy; format: functional, cell-based; procedure, shortened: as §1
U-87MG ATCC [21] = experiment: Induction of apoptosis in human U87 cells assessed as membrane blebbing at 1 uM after 48 hrs by DAPI staining; format: functional, cell-based
T98G [22] = experiment: Induction of apoptosis in human T98G cells assessed as irregularities in cellular shape at 1 uM after 48 hrs by DAPI staining; format: functional, cell-based
T98G [23] = experiment: Induction of apoptosis in human T98G cells assessed as chromatin condensation at 1 uM after 48 hrs by acridine orange/ethidium bromide staining-based microscopy; format: functional, cell-based; procedure, shortened: as §1
T98G [24] = experiment: Induction of apoptosis in human T98G cells assessed as chromatin condensation at 1 uM after 48 hrs by DAPI staining; format: functional, cell-based; procedure, shortened: as §3
U-87MG ATCC [25] = experiment: Induction of apoptosis in human U87 cells assessed as chromatin condensation at 1 uM after 48 hrs by DAPI staining; format: functional, cell-based; procedure, shortened: as §3
T98G [26] = experiment: Induction of apoptosis in human T98G cells assessed as DNA fragmentation at 1 uM after 48 hrs by DAPI staining; format: functional, cell-based; procedure, shortened: as §3

| SMILES | Activity (MCF7 [1]) | Activity (U-87MG ATCC [2]) | Activity (U-87MG ATCC [3]) | Activity (U-87MG ATCC [4]) | IC50 [5] [nM] | Activity (T98G [6]) | IC50 (T98G [6]) [nM] | Activity (MCF7 [7]) | Activity (U-87MG ATCC [8]) | Activity (MCF7 [9]) | Activity (MCF7 [10]) | Activity (U-87MG ATCC [11]) | Activity (MCF7 [12]) | Activity (MCF7 [13]) | IC50 (MCF7 [13]) [nM] | Activity (U-87MG ATCC [14]) | IC50 [15] [nM] | Activity (MCF7 [16]) | Activity (T98G [17]) | Activity (T98G [18]) | other results |
| --- | --- | --- | --- | --- | --- | --- | --- | --- | --- | --- | --- | --- | --- | --- | --- | --- | --- | --- | --- | --- | --- |
| CC(=NNC(=S)Nc1ccccc1F)c1ccccn1 (mixture of isomers) | Active | Active | Active | Active | > 10000 | Dose-dependent effect | 3.1 | Active | Active | Active | Active | Active | Active | Dose-dependent effect | 0.39 | Dose-dependent effect | 5 | Active | Active | Active | Activity (T98G [19]): Active; Activity (MCF7 [20]): Active; Activity (U-87MG ATCC [21]): Active; Activity (T98G [22]): Active; Activity (T98G [23]): Active; Activity (T98G [24]): Active; Activity (U-87MG ATCC [25]): Active; Activity (T98G [26]): Active |
| CC(=NNC(=S)Nc1ccccc1I)c1ccccn1 (mixture of isomers) | Active | Active | Active | Active | > 10000 | Dose-dependent effect | 8.1 | Active | Active | Active | Active | Active | Active | Dose-dependent effect | 4.1 | Dose-dependent effect | 6.1 | Active | Active | Active | Activity (T98G [19]): Active; Activity (MCF7 [20]): Active; Activity (U-87MG ATCC [21]): Active; Activity (T98G [22]): Active; Activity (T98G [23]): Active; Activity (T98G [24]): Active; Activity (U-87MG ATCC [25]): Active; Activity (T98G [26]): Active |
| CC(=NNC(=S)Nc1ccccc1[N+](=O)[O-])c1ccccn1 (mixture of isomers) | Active | Active | Active | Active | > 10000 | Dose-dependent effect | 6.6 | Active | Active | Active | Active | Active | Active | Dose-dependent effect | 5.7 | Dose-dependent effect | 4.3 | Active | Active | Active | Activity (T98G [19]): Active; Activity (MCF7 [20]): Active; Activity (U-87MG ATCC [21]): Active; Activity (T98G [22]): Active; Activity (T98G [23]): Active; Activity (T98G [24]): Active; Activity (U-87MG ATCC [25]): Active; Activity (T98G [26]): Active |
